One assay concerns NIH3T3. Briefly: Transfection activity of compound was tested in murine embryonic fibroblast (NIH3T3) cells (Level of luciferase gene expression is expressed as mean of relative light units (RLU) per well). The assay is classed as functional, Mus musculus. The method in brief: (§1)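 Cationic lipid:DOPE (1:1 molar) films hydrated in PBS pH 7.4 (5 mM cationic lipid), bath-sonicated. pCMV-Luc (CMV-driven firefly luciferase) 1 µg in serum-free CHO-S-SFM mixed with 5 nmol lipid in HBSS, 5–10 min RT. Cells 5×10^4/well seeded 24 h prior; 5 h exposure, then FBS; medium replaced at 24 h; lysed 24 h later; luciferase luminescence (10 s), RLU/well, mean of triplicates.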

The test system of a further assay is HeLa. Briefly: Transfection activity of compound was tested in human cervical adenocarcinoma (HeLa) cells (Level of luciferase gene expression is expressed as mean of relative light units (RLU) per well). It is filed as functional. The method in brief:
as §1

The next assay concerns HEK293. Briefly: Transfection activity of compound was tested in human embryonic kidney (293) cells (Level of luciferase gene expression is expressed as mean of relative light units (RLU) per well). The assay is classed as functional. In a few lines: as §1
Assay [1] in a line: Transfection activity of compound was tested in lewis lung carcinoma (3LL) cells (Level of luciferase gene expression is expressed as mean of relative light units (RLU) per well). It is filed as functional, cell-based. The following applies: Mus musculus. In a few lines:
as §1

For the compound `C=C1CC[C@H](OC(=O)NCCCCN)C/C1=C/C=C1\CCC[C@]2(C)[C@@H]([C@H](C)CCCC(C)C)CC[C@@H]12.Cl`, the RLU/well was 7.8e+06 in the assay on NIH3T3, 1.7e+06 with HeLa, 4.7e+07 in the assay with HEK293 and 820000 in assay [1].
Turning to `C=C1CC[C@H](OC(=O)NCCN(CCN)CCN)C/C1=C/C=C1\CCC[C@]2(C)[C@@H]([C@H](C)CCCC(C)C)CC[C@@H]12.Cl`, the RLU/well was 690000 with NIH3T3, 1.4e+06 in the assay with HeLa, 3.2e+07 in the assay on HEK293 and 150000 in assay [1].
As to `C=C1CC[C@H](OC(=O)NCCCCN)C/C1=C/C=C1\CCC[C@]2(C)[C@@H]([C@H](C)/C=C/[C@H](C)C(C)C)CC[C@@H]12.Cl`, the RLU/well in the assay with NIH3T3 is 2.1e+06; in the assay on HeLa it was 930000; with HEK293, 6.3e+07; in assay [1] it was 610000.
For `C=C1CC[C@H](OC(=O)NCC[N+](C)(C)C)C/C1=C/C=C1\CCC[C@]2(C)[C@@H]([C@H](C)/C=C/[C@H](C)C(C)C)CC[C@@H]12.[I-]`, in that order: 180000, 38000, 1.6e+06 and 4000.
The matching figures for `C=C1CC[C@H](OC(=O)NCCN(C)C)C/C1=C/C=C1\CCC[C@]2(C)[C@@H]([C@H](C)/C=C/[C@H](C)C(C)C)CC[C@@H]12.Cl`: 270000, 2.6e+06, 3.9e+06 and 800000.
For `C=C1CC[C@H](OC(=O)NCC[N+](C)(C)C)C/C1=C/C=C1\CCC[C@]2(C)[C@@H]([C@H](C)CCCC(C)C)CC[C@@H]12.[I-]`, in that order: 570000, 18000, 560000 and 5300.
Take `C=C1CC[C@H](OC(=O)NCCN(C)C)C/C1=C/C=C1\CCC[C@]2(C)[C@@H]([C@H](C)CCCC(C)C)CC[C@@H]12.Cl`: the RLU/well came to 120000 in the assay on NIH3T3, 290000 with HeLa, 1.1e+06 in the assay on HEK293 and 220000 in assay [1].
For `C=C1CC[C@H](OC(=O)NCCN(CCN)CCN)C/C1=C/C=C1\CCC[C@]2(C)[C@@H]([C@H](C)/C=C/[C@H](C)C(C)C)CC[C@@H]12.Cl`, in that order: 1.9e+06, 540000, 4.8e+07 and 590000.
